According to ChEMBL document CHEMBL3046847, “Synthesis and in vitro antiproliferative activity of novel 12(H)-quino[3,4-b][1,4]benzothiazine derivatives” (Med Chem Res, 2013):
In brackets after ≈: the same amount, converted by molar mass.

Experiments:
[1] = test system: SNB-19; assay: Cytotoxicity against Homo sapiens (human) SNB19 cells assessed as cell viability after 72 hr by WST-1 assay; type: functional, cell-based
Method in brief: (§1)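 Cells grown in D-MEM with 12 % FCS, streptomycin and penicillin at 37 °C, 5 % CO2, seeded at 1×10^4 cells/well. Exposed to compounds at 0–100 μg/ml for 72 h, then incubated with WST-1 for 2 h. Absorbance was read at 450 nm against a background control. Values are means of at least two independent experiments run in triplicate.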

[2] = test system: C32; assay: Cytotoxicity against Homo sapiens (human) C32 cells assessed as cell viability after 72 hr by WST-1 assay; type: functional, cell-based; method in brief: as §1
[3] = Homo sapiens, SNB-19, 72 h, read-out: IC50
[4] = Homo sapiens, C32, 72 h, read-out: IC50

Structure (SMILES) | IC50 [1, 3] [µg/mL] | IC50 [2, 4] [µg/mL] | IC50 ([1]; snb-19) | IC50 ([2]; c32)
Fc1ccc2c(c1)Sc1cnc3ccccc3c1N2CCN1CCCCC1 | 12.4 (≈ 32.7 µM) | 7 (≈ 18.4 µM) |  | 
Cc1ccc2c(c1)Sc1cnc3ccccc3c1N2 |  | 8.7 (≈ 32.9 µM) | Not Active | 
CN(C)CCCN1c2cccnc2Sc2cnc3ccccc3c21 | 8.2 (≈ 24.4 µM) | 6.5 (≈ 19.3 µM) |  | 
Brc1ccc2c(c1)Sc1cnc3ccccc3c1N2 |  | 8.6 (≈ 26.1 µM) | Not Active | 
Fc1ccc2c(c1)Sc1cnc3ccccc3c1N2 |  | 9.4 (≈ 35 µM) | Not Active | 
c1cnc2c(c1)N(CCN1CCCCC1)c1c(cnc3ccccc13)S2 | 7.3 (≈ 20.1 µM) | 7.9 (≈ 21.8 µM) |  | 
Cc1ccc2c(c1)Sc1cnc3ccccc3c1N2CCN1CCCCC1 | 6.6 (≈ 17.6 µM) | 6.9 (≈ 18.4 µM) |  | 
c1cnc2c(c1)Nc1c(cnc3ccccc13)S2 | 10.2 (≈ 40.6 µM) | 8.7 (≈ 34.6 µM) |  | 
c1ccc2c(c1)Nc1c(cnc3ccccc13)S2 | 9.6 (≈ 38.3 µM) | 8.9 (≈ 35.6 µM) |  | 
Clc1ccc2c(c1)Sc1cnc3ccccc3c1N2 |  | 7.8 (≈ 27.4 µM) | Not Active | 
Cc1cccc2c1Nc1c(cnc3ccccc13)S2 |  |  | Not Active | Not Active
c1ccc2c(c1)Sc1cnc3ccccc3c1N2CCN1CCCCC1 | 6.7 (≈ 18.5 µM) | 5.6 (≈ 15.5 µM) |  | 
